Data set [1] is described as follows: Cytotoxicity against mouse betaTC3 cells assessed as cellular membrane damage at 25 uM after 24 hrs by LDH release assay. Conditions: beta-tc3, 24 h. The data set is classed as cell-based. An outline of the steps:
(§1)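 βTC-3 insulinoma cells seeded at 10,000 per well and cultured 24 or 48 h, then exposed to compound for 24 h. LDH in the medium measured as a marker of membrane damage. Release expressed as percentage of that from cells given methanol alone. Mean ± SD, n = 4; significance taken at p < 0.05.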
On the technique in general: LDH leaks from cells whose membrane has failed.

Data set [2] in a line: Cytotoxicity against mouse betaTC3 cells assessed as cellular membrane damage at 10 uM after 24 hrs by LDH release assay. The data set is classed as cell-based. Conditions: beta-tc3, 24 h. In a few lines:
as §1

Data set [3] can be described thus: Cytotoxicity against mouse betaTC3 cells assessed as cell viability at 25 uM after 48 hrs by MTT assay relative to control. It is filed as cell-based, Beta-TC3. Conditions: read-out: Activity. An outline of the steps:
(§2)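 βTC-3 insulinoma cells seeded at 10,000 per well and cultured 24 and 48 h before exposure to natural LPC species or 2-methoxy sulfur analogues at 10 or 25 µM. Incubation for 24 or 48 h. Viability measured by MTT colorimetric assay and expressed as % of untreated cells, mean ± SD of four independent experimental repeats.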
(In general: Tetrazolium dyes change colour on reduction, which living cells bring about.)

A short description of data set [4]: Cytotoxicity against mouse betaTC3 cells assessed as cell viability at 25 uM after 24 hrs by MTT assay relative to control. The data set is classed as cell-based, Beta-TC3. To be noted: read-out: Activity. In a few lines: as §2
Data set [5] in a line: Cytotoxicity against mouse betaTC3 cells assessed as cell viability at 10 uM after 48 hrs by MTT assay relative to control. It is filed as cell-based, Beta-TC3. Conditions: read-out: Activity. An outline of the steps: as §2
A short description of data set [6]: Cytotoxicity against mouse betaTC3 cells assessed as cell viability at 10 uM after 24 hrs by MTT assay relative to control. It is filed as cell-based, Beta-TC3. Conditions: read-out: Activity. In a few lines: as §2

Regarding `CCCCCCCCCCCCCCCC(=O)OC[C@@H](O)COP(=O)([O-])OCC[N+](C)(C)C`, the Activity in data set [1] is 16.8%; in data set [2], “Toxic”. Moreover, the viability at 48 h, 25 µM in data set [3] turned out to be 20.1%. In addition, the viability at 24 h, 25 µM in data set [4] came out at 29.7%. Besides, in data set [5], the viability at 48 h, 10 µM was 59.8%. Also, the viability at 24 h, 10 µM in data set [6] was 73.1%.

`CCCCCCCCCCCCCCCCCC(=O)OC[C@@H](O)COP(=O)([O-])OCC[N+](C)(C)C`: the Activity result in data set [2] is “Toxic”. In addition, in data set [3], the viability at 48 h, 25 µM is 29.5%. Also, in data set [4], the viability at 24 h, 25 µM turned out to be 38.7%. Moreover, in data set [5], the viability at 48 h, 10 µM came to 59.3%. Further, in data set [6], the viability at 24 h, 10 µM is 88.8%.

With `CCCCCCCC/C=C\CCCCCCCC(=O)OC[C@@H](O)COP(=O)([O-])OCC[N+](C)(C)C`, the Activity in data set [1] turned out to be 9.04%. Further, the viability at 48 h, 25 µM in data set [3] amounted to 68.5%. For the same compound, in data set [4], the viability at 24 h, 25 µM was found to be 81.1%. For the same compound, in data set [5], the viability at 48 h, 10 µM is 93.4%. Further, in data set [6], the viability at 24 h, 10 µM came to 130%.

As for `CCCCCCCCCCCCCC(=O)OCC(COP(=O)([S-])OCC[N+](C)(C)C)OC` (mixture of isomers), the viability at 48 h, 25 µM in data set [3] was found to be 41.1%. Also, in data set [4], the viability at 24 h, 25 µM turned out to be 73.7%. Also, the viability at 48 h, 10 µM in data set [5] turned out to be 101%. In data set [6], the viability at 24 h, 10 µM was 112%.

For the compound `CCCCCCCCCCCCCCCCCC(=O)OCC(COP(=O)([S-])OCC[N+](C)(C)C)OC` (mixture of isomers), the viability at 48 h, 25 µM in data set [3] worked out at 50.9%. In data set [4], the viability at 24 h, 25 µM is 82.9%. In data set [5], the viability at 48 h, 10 µM is 61.4%. Moreover, the viability at 24 h, 10 µM in data set [6] turned out to be 90.3%.

In the case of `CCCCCCCCCCCC(=O)OCC(COP(=O)([S-])OCC[N+](C)(C)C)OC` (racemic), the viability at 48 h, 25 µM in data set [3] was 71.1%. The viability at 24 h, 25 µM in data set [4] is 90.7%. In addition, in data set [5], the viability at 48 h, 10 µM was determined as 106%. The viability at 24 h, 10 µM in data set [6] was 90.2%.

Take `CCCCCCCCCCCCCCCC(=O)OCC(COP(=O)([S-])OCC[N+](C)(C)C)OC` (racemic): the viability at 48 h, 25 µM in data set [3] worked out at 44.2%. Besides, the viability at 24 h, 25 µM in data set [4] is 60.4%. In addition, the viability at 48 h, 10 µM in data set [5] came out at 87.7%. The viability at 24 h, 10 µM in data set [6] was 105%.

For the compound `CCCCCCCC/C=C\CCCCCCCC(=O)OCC(COP(=O)([S-])OCC[N+](C)(C)C)OC` (racemic), the viability at 48 h, 25 µM in data set [3] came out at 133%. The viability at 24 h, 25 µM in data set [4] came out at 144%. In data set [5], the viability at 48 h, 10 µM was found to be 92.4%. Besides, in data set [6], the viability at 24 h, 10 µM was 121%.

For the compound `CCCCCCCCCCCC(=O)OCC(COP(=S)([S-])OCC[N+](C)(C)C)OC` (racemic), the viability at 48 h, 25 µM in data set [3] worked out at 41.8%. In data set [4], the viability at 24 h, 25 µM was determined as 83.7%. Moreover, in data set [5], the viability at 48 h, 10 µM was 98.2%. For the same compound, the viability at 24 h, 10 µM in data set [6] came to 87.1%.

For the compound `CCCCCCCCCCCCCC(=O)OCC(COP(=S)([S-])OCC[N+](C)(C)C)OC` (racemic), the viability at 48 h, 25 µM in data set [3] amounted to 35.8%. In data set [4], the viability at 24 h, 25 µM came to 64.7%. Moreover, the viability at 48 h, 10 µM in data set [5] came to 87.9%. For the same compound, in data set [6], the viability at 24 h, 10 µM is 104%.

Turning to `CCCCCCCCCCCCCCCC(=O)OCC(COP(=S)([S-])OCC[N+](C)(C)C)OC` (racemic), in data set [3], the viability at 48 h, 25 µM stood at 37.4%. Also, the viability at 24 h, 25 µM in data set [4] stood at 58.7%. Moreover, the viability at 48 h, 10 µM in data set [5] turned out to be 100%. For the same compound, the viability at 24 h, 10 µM in data set [6] worked out at 112%.

On to `CCCCCCCCCCCCCCCCCC(=O)OCC(COP(=S)([S-])OCC[N+](C)(C)C)OC` (racemic), for which, in data set [3], the viability at 48 h, 25 µM came to 38.9%. In addition, the viability at 24 h, 25 µM in data set [4] worked out at 63.1%. For the same compound, the viability at 48 h, 10 µM in data set [5] is 96.8%. Also, the viability at 24 h, 10 µM in data set [6] worked out at 85.8%.

Turning to `CCCCCCCC/C=C\CCCCCCCC(=O)OCC(COP(=S)([S-])OCC[N+](C)(C)C)OC` (racemic), the viability at 48 h, 25 µM in data set [3] was 112%. In addition, the viability at 24 h, 25 µM in data set [4] is 111%. Also, in data set [5], the viability at 48 h, 10 µM was 95.9%. Besides, the viability at 24 h, 10 µM in data set [6] was found to be 90.5%.

Regarding `CCCCCCCCCCCC(=O)OC[C@@H](O)COP(=O)([O-])OCC[N+](C)(C)C` [LYSOPHOSPHATIDYLCHOLINE], the Activity in data set [1] is 16.8%. Moreover, in data set [3], the viability at 48 h, 25 µM turned out to be 67.1%. Further, the viability at 24 h, 25 µM in data set [4] came out at 83%. Also, the viability at 48 h, 10 µM in data set [5] amounted to 86.1%. For the same compound, the viability at 24 h, 10 µM in data set [6] was 106%.

Take `CCCCCCCCCCCCCC(=O)OC[C@@H](O)COP(=O)([O-])OCC[N+](C)(C)C` [LYSOPHOSPHATIDYLCHOLINE]: the Activity result in data set [2] is given as “Toxic”. Moreover, the viability at 48 h, 25 µM in data set [3] came to 7.5%. Also, the viability at 24 h, 25 µM in data set [4] came to 26.3%. Besides, the viability at 48 h, 10 µM in data set [5] was found to be 53.1%. For the same compound, the viability at 24 h, 10 µM in data set [6] came to 75.5%.

Values taken from ChEMBL document CHEMBL3091382, “The chemical synthesis and cytotoxicity of new sulfur analogues of 2-methoxy-lysophosphatidylcholine” (Bioorg Med Chem Lett, 2013).
